CSC inhib: cancer stem cell viability inhibitors, primary screen, luminescence; cancer stem cell-like cells viability; inhibition, % at 7.5 µM; actives 1.1% (n = 300,000); AID 2717, 2010; in the data active means inhibition above about 75%; inconclusive means no clear call, values can overlap the other calls; tested in HMLE shEcad cells
Efflux pump mplx: inhibitors of Candida efflux pumps in yeast, primary screen, S. cerevisiae, Nile Red, multiplex | S. cerevisiae Candida pump triplex | inhibition, % at 10 µM | actives 0.44% (n = 330,000) | AID 485275, 2010;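 active means plate passing quality check with inhibition over a set limit, or well fluorescence over plate mean plus 4 SD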;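 further: Nile Red retained in pooled yeast measured as flow cytometry median fluorescence; 0% = buffer negative control and 100% = Enniatin B positive control; higher means more Nile Red kept so more efflux inhibition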
WT yeast gro inh: growth inhibition of WT strain, primary screen, mitochondrial fusion inhibitor project, WT and mutant strains, chemical genetic | mitochondrial fusion phenotypic screen | inhibition, % at 10 µM | actives 2.1% (n = 190,000); in the data active means inhibition above about 58%; tested in S. cerevisiae
T cruzi repl: inhibitors of intracellular T. cruzi growth, primary screen, luminescence, NIH3T3 host cells | T. cruzi beta-gal in NIH3T3, 90 h | inhibition, % (no concentration beside the values) | actives 1.4% (n = 300,000) | AID 1885, 2009;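 active means mean inhibition across valid replicates above about 55%, limit read from the data; inconclusive means mean below that limit but half or more replicates reach it; inactive means mean below it, under half of replicates reach it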;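 further: signal also drops with host cell toxicity which is not excluded here; 0% = plate median of DMSO wells and 100% = zero luminescence signal; higher percent means less beta-gal luminescence so fewer parasites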
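System – NIH/3T3 host cells with β-galactosidase reporter T. cruzi · Doses – single 50 nL compound addition per well in DMSO · Reagent – 5000 T. cruzi trypomastigotes/well · Medium – Low-serum DMEM with 2% FBS · Timing – ≥90 h infection period, 3 h prior cell attachment · Evaluation – parasite load inhibition, % · Technique – GalScreen luminescence, 60 min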
Beta cell apopt: inhibitors of cytokine-induced beta cell apoptosis, primary screen, luminescence | INS-1E cytokine-induced death, ATP luminescence, 48 h; percent of positive-control rescue, neutral wells zero | protection from apoptosis, % (test concentration not listed) | actives 0.8% (n = 300,000) | AID 435005, 2010;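 active means Every replicate reaches about 75%, or at least half do and their mean reaches it too, limit read from the data; inconclusive means At least half of replicates reach the limit but their mean does not; inactive means Under half of replicates reach the limit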;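 further: 0% = cytokine-treated negative control wells and 100% = positive control rescue; higher means more ATP so stronger rescue from cytokine killing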
Mot1-301 SUMO: yeast Mot1-301 growth rescue at high temperature, primary screen, SUMOylation pathway inhibitor project, S. cerevisiae, ATP luminescence, 38.5C; S. cerevisiae Mot1-301 growth rescue; percent above DMSO median, 100 means doubled; growth rescue, % at 18.8 µM; actives 1% (n = 320,000);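 active means every valid replicate shows activation above 250% relative to neutral control wells; inactive means the rest, any valid replicate at or below 250%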;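 further: OY570 slx delta 5 strain wells were the positive control but not used for scaling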
Yeast Mot1 SUMO: growth restoration of Mot1-301 yeast on galactose, dose response, SUMO pathway inhibitor project, whole organism, S. cerevisiae, ATP luminescence, cherry-picked samples; shares compounds with Mot1-301 SUMO; S. cerevisiae Mot1-301 galactose growth, 24 h; -100 = growth of slx-deleted rescue strain; growth activity, percent, % at 42 µM; 2,300 tested, under 10 active; AID 493004, 2010;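 active means Signal drops as the depositor expects, and the fitted half-maximal dose is no more than ten times the top valid tested dose; inconclusive means Poor fit, or a flat curve whose signal drops by 30% to 70%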;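 further: more negative values mean stronger growth rescue toward the control strain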
The depositor's hits bear a star; ? = inconclusive; · = no result shown; + = active, no number; [ ] = dose if it differs, or a comment. Only some compounds are listed: those with a hit (about 4.8% of all), similar ones and a draw of the others.

SMILES	CSC inhib	Efflux pump mplx	WT yeast gro inh	T cruzi repl	Beta cell apopt	Mot1-301 SUMO	Yeast Mot1 SUMO
O=C(COc1cccc2cccnc12)N1CCc2ccccc21	8	0	2	-4	6	561*	-1
O=C(c1ccc(=O)[nH]c1)N1CCN(S(=O)(=O)c2ccccc2)CC1	·	0	·	1	·	-8	·
COc1cccc(C2NC(=O)CCC2[N+](=O)[O-])c1 (stereo not given)	-17	0	·	-5	-7	-11	·
CC1(C)NC(=O)N(CC(=O)O)C1=O	5	0	18	-18	-8	574*	0
Cc1cc(N2CCN(C)CC2)n2cc(-c3ccc(F)cc3)nc2n1	8	0	-16	6	-1	-3	·
S=C(Nc1ccccc1)Nc1nccs1	11	0	·	14	22	-20	·
CCCCn1c(N)c(N(Cc2ccccc2OC)C(=O)c2c(CC)noc2C)c(=O)[nH]c1=O	·	0	·	8	-3	395*	1
COc1ccc(C)cc1NC(=S)N1CCN(c2ccccn2)CC1	·	0	3	-22	·	513*	1
CC(=O)Nc1ccc(S(=O)(=O)Nc2ccc3c(c2)C(=O)OC3)cc1	·	0	1	-9	0	704*	1
COc1cccc(S(=O)(=O)Nc2cccc(C(=O)N3CCOCC3)c2)c1	·	0	-7	-14	-8	478*	0
COc1ccc(C2(C)NC(=O)N(CC(=O)Nc3ccc4c(c3)OCO4)C2=O)cc1OC (stereo not given)	-8	0	-3	-11	-1	-11	·
Cc1ccc(C(=O)N2CCN(C34CC5CC(CC(C5)C3)C4)CC2)o1	-6	0	·	-10	-10	-11	·
CCCN(CCC)C(=O)CSc1ncccc1C(=O)O	25	0	-7	-15	-4	399*	0
CC(C)c1ccc(NC(=O)COc2nnc(-c3cccs3)c(-c3cccs3)n2)cc1	-7	0	7	11	5	810*	0
Cc1ccccc1C(=O)Nc1ccnn1C1CCN(C(C)Cc2ccccc2F)CC1 (stereo not given)	-8	0	·	12	1	-2	·
COc1cc(C)ccc1OCC(=O)OCC(=O)NCC1CCCCC1	-3	0	·	·	-9	-12	·
O=S(=O)(NCC(c1ccccc1)N1CCC(O)CC1)c1ccc(Cl)cc1 (stereo not given)	2	0	·	14	-5	2	·
COC(=O)/C(C#N)=C/c1cc(C)sc1C	-9	0	·	-6	-2	1	·
O=C(O)c1ccc(COc2c(F)c(F)cc(F)c2F)cc1	5	0	-10	5	2	+	0
CCCc1nn2c(=O)cc(CSCC(=O)Nc3ccc(OC)cc3)nc2s1	22	-1	·	-5	-7	539*	1
COc1cc(CNCc2ccccn2)ccc1OCc1ccccc1Cl	·	0	-3	5	4	10	·
CCCCCC(=O)NNC1=NCC(Cc2cccc(Cl)c2)S1 (stereo not given)	·	0	9	-9	·	734*	1
Cc1cc(C)n(CC(O)Cn2c3ccccc3c3ccccc32)n1 (stereo not given)	15	0	5	13	3	-6	·
C/C(=N\NC(=S)Nc1ccccc1)C1Cc2ccccc2C(=O)O1 (stereo not given)	-16	0	·	15	-1	393*	0
CN1CCN(C(=O)c2ccccc2Nc2ccc(SC(F)F)cc2)CC1	-6	0	-3	-6	3	12	·
SMILES	CSC inhib	Efflux pump mplx	WT yeast gro inh	T cruzi repl	Beta cell apopt	Mot1-301 SUMO	Yeast Mot1 SUMO
Cc1cc(C(=O)Nc2ccc(Cl)cc2)on1	9	0	·	-15	-2	9	·
O=C(COc1ccc(-n2cnnn2)cc1)NCCc1ccc(F)cc1	·	0	12	-19	-12	+	0
Cc1ccc(NC(=S)NC(NC(=O)c2ccccc2C)C(Cl)(Cl)Cl)c(C)c1 (stereo not given)	25	0	21	13	5	627*	0
CCc1ccc(-n2ccc(=O)c(C(=O)O)n2)cc1	-3	0	·	-20	-2	11	·
CN1/C(=C/C=N/NC(=O)c2ccc([N+](=O)[O-])cc2)C(C)(C)c2ccccc21	·	0	3	10	3	-2	·
CCN(C(=O)Nc1ccccc1OC)c1c(N)n(Cc2ccccc2)c(=O)[nH]c1=O	-9	0	-22	-15	-6	471*	0
Oc1c(Br)cc(Br)cc1/C=N/n1c(-c2ccccc2)n[nH]c1=S	1	0	·	3	-9	644*	-2
Cc1ccc(NC(=O)C2CCN(C(=O)c3ccc(F)cc3)CC2)nc1	-5	0	·	-7	-1	5	·
CCOC(=O)c1cnc2oc3ccccc3n2c1=O	4	0	·	-8	-4	+	1
Cc1ccccc1C(=O)NNC(=S)Nc1cccc(C(F)(F)F)c1	6	1	-10	-4	15	405*	0
CC(=O)c1ccc(Oc2cc(C)nc(N3CCOCC3)n2)cc1	-11	0	-32	3	0	436*	1
C=CCn1c(=S)[nH]c2sc3c(c2c1=O)CCCC3	1	0	·	1	-6	-17	·
NNC(=O)c1[nH]c2ccccc2c1-c1ccccc1	40	0	·	7	29	653*	-1
CCOC(=O)c1sc2nc(CC(=O)OC)nc(NCc3ccco3)c2c1C	·	·	-10	11	·	·	·
Cc1cc(NS(=O)(=O)c2ccc(NC(=O)CCSc3ccc(F)cc3)cc2)nc(C)n1	9	0	·	3	5	-8	·
CN(C)C(=O)c1cc(C(=O)c2ccc(C(F)(F)F)cc2F)c[nH]1	·	0	0	-15	-1	500*	0
O=[N+]([O-])c1ccc(N/N=C/c2cccc(O)c2)cc1	47	0	·	-11	2	484*	-2
COC(=O)CN(C(=S)Nc1ccc(F)cc1)C1CC(=O)N(c2ccc(OC)cc2)C1=O (stereo not given)	·	0	5	-3	-7	-3	·
O=C(COc1ccc([N+](=O)[O-])cc1)Nc1ccc(C(=O)NCc2cccnc2)cc1	14	0	-3	20	101*	481*	0
CCN(C(=O)COC(=O)CCc1ccccc1OC)c1c(N)n(Cc2ccccc2)c(=O)[nH]c1=O	-7	0	·	-10	-3	1	·
Cc1ccc(CNC(=O)CCNS(=O)(=O)c2ccc3c(c2)c(=O)n(C)c(=O)n3C)cc1	-7	3	-3	-21	5	-12	·
CCOC(=O)c1c(C)oc2cc(Cl)c(O)c(CN(C)C)c12	-3	0	·	-18	0	60	·
